We go through 12 compounds from ChEMBL document CHEMBL1154956, “Stereospecific synthesis of oximes and oxime ethers of 3-azabicycles: A SAR study towards antimicrobial agents” (2010).

Holding throughout (format): functional
In one assay the test system is Bacillus subtilis. Nature of the assay: Antibacterial activity against Bacillus subtilis by NCCLS broth microdilution method. In general terms: In broth dilution the organism is exposed to a series of concentrations in liquid medium.
Another assay concerns Staphylococcus aureus. Put plainly: Antibacterial activity against Staphylococcus aureus by NCCLS broth microdilution method.
In the next assay the test system is Klebsiella pneumoniae. Put plainly: Antibacterial activity against Klebsiella pneumoniae by NCCLS broth microdilution method.
Another assay deals with Pseudomonas aeruginosa. Nature of the assay: Antibacterial activity against Pseudomonas aeruginosa by NCCLS broth microdilution method.
A further assay deals with Candida albicans. Nature of the assay: Antifungal activity against Candida albicans by NCCLS broth microdilution method. An outline of the steps: (§1)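 MIC90 was taken as the lowest concentration that inhibited 90% of pathogen growth after incubation, reported in μg/mL. Broth dilution followed the NCCLS reference standards: M27-A for yeasts and the proposed standard for conidium-forming filamentous fungi. Fluconazole was the reference drug.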

A further assay deals with Candida parapsilosis. Put plainly: Antifungal activity against Candida parapsilosis by NCCLS broth microdilution method. An outline of the steps:
as §1

For another assay, the system named is Aspergillus niger. Put plainly: Antifungal activity against Aspergillus niger by NCCLS broth microdilution method. An outline of the steps:
as §1

For a further assay, the system named is Cryptococcus neoformans. Put plainly: Antifungal activity against Cryptococcus neoformans by NCCLS broth microdilution method. A digest of the protocol: as §1
Setting [1] is: Bacillus subtilis, read-out: MIC90.
Where [2] appears, read: Staphylococcus aureus, read-out: MIC90.
Setting [3] is: Klebsiella pneumoniae, read-out: MIC90.
The mark [4] stands for this setting: Pseudomonas aeruginosa, read-out: MIC90.
Where [5] appears, read: Candida albicans, read-out: MIC90.
Where [6] appears, read: Lodderomyces parapsilosis, read-out: MIC90.
[7] abbreviates: Aspergillus niger, read-out: MIC90.
The mark [8] stands for this setting: Cryptococcus neoformans, read-out: MIC90.

Values after ≈ are worked out from the molar mass of the structure shown.

Regarding `CO/N=C1\C2CCCC1(C)C(c1cccc(OC)c1)NC2c1cccc(OC)c1` (configuration not stated), the MIC90 (commonly the lowest concentration that inhibits either 90% of growth or 90% of the strains tested, depending on the study) is 64 µg/mL (≈ 162 µM) in the assay on Bacillus subtilis (setting [1]); 32 µg/mL (≈ 81.1 µM) in the assay with Staphylococcus aureus (setting [2]); 128 µg/mL (≈ 324 µM) in the assay on Klebsiella pneumoniae (setting [3]); over 128 µg/mL in the assay on Pseudomonas aeruginosa (setting [4]); over 128 µg/mL in the assay on Candida albicans (setting [5]); 64 µg/mL (≈ 162 µM) in the assay on Candida parapsilosis (setting [6]). Further, the figures for the MIC90 in the assay with Aspergillus niger (setting [7]) and with Cryptococcus neoformans (setting [8]) were over 128 µg/mL and 128 µg/mL (≈ 324 µM), respectively.

In the case of `CON=C1C2CC(C)CC1C(c1cccc(F)c1)NC2c1cccc(F)c1` (stereo in doubt; 56b), the MIC90 in the assay on Bacillus subtilis was found to be 32 µg/mL (≈ 86.4 µM); against Staphylococcus aureus it was 32 µg/mL (≈ 86.4 µM); against Klebsiella pneumoniae it was 64 µg/mL (≈ 173 µM); against Pseudomonas aeruginosa it was 64 µg/mL (≈ 173 µM); in the assay with Candida albicans, 8 µg/mL (≈ 21.6 µM); in the assay on Candida parapsilosis, 16 µg/mL (≈ 43.2 µM). The results for the MIC90 in the assay with Aspergillus niger and with Cryptococcus neoformans were 16 µg/mL (≈ 43.2 µM) and 32 µg/mL (≈ 86.4 µM), respectively.

`CO/N=C1\C2CCCC1(C)C(c1ccc(OC)cc1)NC2c1ccc(OC)cc1` (configuration not stated): the MIC90 with Bacillus subtilis (setting [1]) amounted to 64 µg/mL (≈ 162 µM); in the assay on Staphylococcus aureus (setting [2]), 16 µg/mL (≈ 40.6 µM); in the assay on Klebsiella pneumoniae (setting [3]), 64 µg/mL (≈ 162 µM); with Pseudomonas aeruginosa (setting [4]), 128 µg/mL (≈ 324 µM); in the assay with Candida albicans (setting [5]) it was 64 µg/mL (≈ 162 µM); in the assay with Candida parapsilosis (setting [6]), 128 µg/mL (≈ 324 µM). The MIC90 in the assay on Aspergillus niger (setting [7]) is 128 µg/mL (≈ 324 µM); in the assay on Cryptococcus neoformans (setting [8]), over 128 µg/mL.

For `Cc1ccc(C2NC(c3ccc(C)cc3)C3(C)CCCC2/C3=N\O)cc1` (configuration not stated), the MIC90 with Bacillus subtilis (setting [1]) was 128 µg/mL (≈ 367 µM); with Staphylococcus aureus (setting [2]) it was 128 µg/mL (≈ 367 µM); in the assay on Klebsiella pneumoniae (setting [3]), over 128 µg/mL; with Pseudomonas aeruginosa (setting [4]), over 128 µg/mL; in the assay with Candida albicans (setting [5]), 128 µg/mL (≈ 367 µM); with Candida parapsilosis (setting [6]), over 128 µg/mL. Further, the MIC90 with Aspergillus niger (setting [7]) stood at 64 µg/mL (≈ 184 µM); in the assay on Cryptococcus neoformans (setting [8]) it was 128 µg/mL (≈ 367 µM).

As to `CO/N=C1\C2CCCC1(C)C(c1ccccc1OC)NC2c1ccccc1OC` (configuration not stated), the MIC90 in the assay with Bacillus subtilis (setting [1]) turned out to be 32 µg/mL (≈ 81.1 µM); in the assay on Staphylococcus aureus (setting [2]) it was 32 µg/mL (≈ 81.1 µM); with Klebsiella pneumoniae (setting [3]) it was 32 µg/mL (≈ 81.1 µM); in the assay with Pseudomonas aeruginosa (setting [4]), 64 µg/mL (≈ 162 µM); in the assay on Candida albicans (setting [5]), 64 µg/mL (≈ 162 µM); in the assay with Candida parapsilosis (setting [6]), 64 µg/mL (≈ 162 µM). The MIC90 in the assay with Aspergillus niger (setting [7]) and in the assay with Cryptococcus neoformans (setting [8]) was 128 µg/mL (≈ 324 µM) throughout.

On to `CO/N=C1\C2CCCC1(C)C(c1cccc(F)c1)NC2c1cccc(F)c1` (configuration not stated), for which the MIC90 stood at 128 µg/mL (≈ 346 µM) in the assay with Bacillus subtilis (setting [1]); 16 µg/mL (≈ 43.2 µM) in the assay on Staphylococcus aureus (setting [2]); 32 µg/mL (≈ 86.4 µM) in the assay with Klebsiella pneumoniae (setting [3]); 32 µg/mL (≈ 86.4 µM) with Pseudomonas aeruginosa (setting [4]); 16 µg/mL (≈ 43.2 µM) in the assay with Candida albicans (setting [5]); 64 µg/mL (≈ 173 µM) in the assay on Candida parapsilosis (setting [6]). Moreover, the values for the MIC90 in the assay on Aspergillus niger (setting [7]) and in the assay on Cryptococcus neoformans (setting [8]) were 64 µg/mL (≈ 173 µM) and 128 µg/mL (≈ 346 µM), respectively.

As to `CC12CCCC(/C1=N\O)C(c1cccc(F)c1)NC2c1cccc(F)c1` (configuration not stated), the MIC90 is 128 µg/mL (≈ 359 µM) in the assay with Bacillus subtilis (setting [1]); 64 µg/mL (≈ 180 µM) in the assay with Staphylococcus aureus (setting [2]); 32 µg/mL (≈ 89.8 µM) with Klebsiella pneumoniae (setting [3]); 128 µg/mL (≈ 359 µM) with Pseudomonas aeruginosa (setting [4]); 32 µg/mL (≈ 89.8 µM) in the assay with Candida albicans (setting [5]); 64 µg/mL (≈ 180 µM) in the assay on Candida parapsilosis (setting [6]). Further, the MIC90 in the assay with Aspergillus niger (setting [7]) is 128 µg/mL (≈ 359 µM); in the assay with Cryptococcus neoformans (setting [8]), over 128 µg/mL.

For the compound `COc1ccc(C2NC(c3ccc(OC)cc3)C3(C)CCCC2/C3=N\O)cc1` (configuration not stated), the MIC90 with Bacillus subtilis (setting [1]) was 128 µg/mL (≈ 336 µM); in the assay with Staphylococcus aureus (setting [2]) it was 32 µg/mL (≈ 84.1 µM); in the assay on Klebsiella pneumoniae (setting [3]), 64 µg/mL (≈ 168 µM); in the assay on Pseudomonas aeruginosa (setting [4]) it was over 128 µg/mL; in the assay with Candida albicans (setting [5]), 128 µg/mL (≈ 336 µM); with Candida parapsilosis (setting [6]) it was over 128 µg/mL. Also, the values for the MIC90 in the assay with Aspergillus niger (setting [7]) and in the assay on Cryptococcus neoformans (setting [8]) were 128 µg/mL (≈ 336 µM) and over 128 µg/mL, respectively.

`CC1CC2C(=NO)C(C1)C(c1cccc(F)c1)NC2c1cccc(F)c1` (stereo in doubt; 50b): the MIC90 in the assay with Bacillus subtilis was over 128 µg/mL; against Staphylococcus aureus it was 32 µg/mL (≈ 89.8 µM); with Klebsiella pneumoniae, 64 µg/mL (≈ 180 µM); in the assay on Pseudomonas aeruginosa, 32 µg/mL (≈ 89.8 µM); in the assay on Candida albicans, 64 µg/mL (≈ 180 µM); against Candida parapsilosis it was 32 µg/mL (≈ 89.8 µM). The MIC90 against Aspergillus niger was determined as 32 µg/mL (≈ 89.8 µM); against Cryptococcus neoformans, 64 µg/mL (≈ 180 µM).

Turning to `CC1CC2C(=NO)C(C1)C(c1ccc(Cl)cc1)NC2c1ccc(Cl)cc1` (configuration not stated), the MIC90 with Bacillus subtilis (setting [1]) amounted to 32 µg/mL (≈ 82.2 µM); in the assay on Staphylococcus aureus (setting [2]), 32 µg/mL (≈ 82.2 µM); with Klebsiella pneumoniae (setting [3]), 16 µg/mL (≈ 41.1 µM); with Pseudomonas aeruginosa (setting [4]), 32 µg/mL (≈ 82.2 µM); in the assay on Candida albicans (setting [5]), 64 µg/mL (≈ 164 µM); in the assay with Candida parapsilosis (setting [6]) it was 64 µg/mL (≈ 164 µM). The MIC90 in the assay on Aspergillus niger (setting [7]) was determined as 32 µg/mL (≈ 82.2 µM); in the assay on Cryptococcus neoformans (setting [8]), 64 µg/mL (≈ 164 µM).

As for `CC1CC2C(=NO)C(C1)C(c1cccc(F)c1)NC2c1cccc(F)c1` (stereo in doubt; 50a), the MIC90 in the assay on Bacillus subtilis (setting [1]) was 128 µg/mL (≈ 359 µM); with Staphylococcus aureus (setting [2]) it was 32 µg/mL (≈ 89.8 µM); with Klebsiella pneumoniae (setting [3]) it was 32 µg/mL (≈ 89.8 µM); in the assay with Pseudomonas aeruginosa (setting [4]), 64 µg/mL (≈ 180 µM); in the assay on Candida albicans (setting [5]) it was 128 µg/mL (≈ 359 µM); in the assay on Candida parapsilosis (setting [6]) it was 64 µg/mL (≈ 180 µM). Also, the MIC90 in the assay with Aspergillus niger (setting [7]) was 64 µg/mL (≈ 180 µM); in the assay on Cryptococcus neoformans (setting [8]), over 128 µg/mL.

Take GENTAMICIN: the MIC90 was determined as 16 µg/mL against Bacillus subtilis, 4 µg/mL with Staphylococcus aureus, 2 µg/mL in the assay on Klebsiella pneumoniae and 16 µg/mL in the assay with Pseudomonas aeruginosa.
